High-throughput results as filed in PubChem.
TAAR1 agonist: human TAAR1 agonism. Q96RJ0. CHO RD-HGA16 TAAR1, Fluo-8 calcium fluorescence; vehicle wells 0%, saturating PEA agonist 100%. activation, % at 3 µM. 360,000 tested, 0.99% active. AID 624467;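 active = activation above the mean activation of all test compounds in the run plus 3 SD, cut at about 38% in these data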
Target sequence (Q96RJ0 whole entry, looked up): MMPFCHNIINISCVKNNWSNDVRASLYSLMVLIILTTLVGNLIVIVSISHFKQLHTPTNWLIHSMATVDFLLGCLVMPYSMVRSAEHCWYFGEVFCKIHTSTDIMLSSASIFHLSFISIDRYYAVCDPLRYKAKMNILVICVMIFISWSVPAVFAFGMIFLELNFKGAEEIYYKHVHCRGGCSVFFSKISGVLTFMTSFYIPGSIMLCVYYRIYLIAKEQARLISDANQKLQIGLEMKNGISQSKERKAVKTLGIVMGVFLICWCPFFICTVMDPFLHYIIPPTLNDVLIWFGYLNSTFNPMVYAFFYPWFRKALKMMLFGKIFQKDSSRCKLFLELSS
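Assay system – CHO-derived RD-HGA16 cells with stable Gα16 and human TAAR1 · Compound dosing – one-point dosing at 3 µM (nominal) · Incubation – 17-24 h seeding, 75 min 37 °C dye, 30 min RT · Measured by – kinetic Fluo-8 calcium fluorescence · Control set – DMSO vehicle as 0%, PEA at EC100 as 100% · Repeats – single well for each compound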
CHO parental Ca: counter-screen: ATP calcium response change in parental CHO cells. 330,000 tested, 0.63% active. inhibition, % at 5.6 µM. parental CHO-K1, ATP-induced calcium, Fluo-8 fluorescence;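 active = inhibition above that plate's mean sample inhibition plus 3 SD, cut at about 26% in these data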;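 note: 0% = ATP-challenged DMSO wells and 100% = DMSO wells without ATP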
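Assay system: parental CHO cells; Read-out basis: percent inhibition of ATP-evoked calcium rise, normalized to controls; Benchmarks: ATP and no-ATP DMSO wells; Compound dosing: single nominal dose of 5.6 µM per compound; Signal: Fluo-8 calcium dye fluorescence; Also added: ATP as calcium-mobilizing challenge; Repeats: singlicate.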
OX1R antag-1: blocks the human orexin 1 receptor | O43613 | 330,000 tested, 1.8% active | inhibition, % at 6.6 µM | OX1R-expressing cells, FRET antagonist read-out; in the data active = inhibition mostly above about 38%, no sharp cut-off; inactive = mostly below about 40%;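 note: 0% = agonist challenge alone and 100% = reference antagonist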
GPR7 antag: antagonists of human GPR7 (neuropeptides B/W receptor 1). P48145. GPR7-expressing cells, fluorescence antagonist assay. inhibition, % at 4.4 µM. 290,000 tested, 1.1% active; in the data active = inhibition above about 16%, passing the limit was not always enough;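 note: cells stimulated with the agonist NPW; 0% = agonist with vehicle and 100% = vehicle without agonist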
Target sequence (P48145 whole entry, looked up): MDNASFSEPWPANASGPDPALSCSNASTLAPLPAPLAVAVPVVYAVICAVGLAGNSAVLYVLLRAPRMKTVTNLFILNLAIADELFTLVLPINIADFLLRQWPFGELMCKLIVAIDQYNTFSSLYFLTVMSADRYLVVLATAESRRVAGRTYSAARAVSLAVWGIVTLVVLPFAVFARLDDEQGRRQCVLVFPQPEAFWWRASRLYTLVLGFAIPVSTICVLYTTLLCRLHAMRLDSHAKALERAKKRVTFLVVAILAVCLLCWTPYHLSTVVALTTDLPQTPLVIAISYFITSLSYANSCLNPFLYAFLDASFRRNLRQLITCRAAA
TAAR1 antag: antagonists of human TAAR1; Q96RJ0; CHO RD-HGA16 TAAR1, Fluo-8 calcium fluorescence, antagonist; inhibition, % at 3 µM; 360,000 tested, 1.5% active;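 active = inhibition above a per-plate cutoff, the mean inhibition of test compounds on that plate plus 3 SD, cut at about 49% in these data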;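 note: 0% = DMSO plus EC80 beta-PEA response and 100% = DMSO alone without agonist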
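Material: RD-HGA16 CHO cells with stable hTAAR1 and Gα16; Dosing: single nominal final test compound concentration of 3 µM; Schedule: seeding 17-24 h prior, 75-min 37 °C, 30-min RT dye loading; Detection: kinetic Fluo-8 calcium fluorescence measurement; Measure: % inhibition from peak post-agonist over basal fluorescence ratio; Benchmarks: vehicle and agonist controls.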
OX1R antag-2: human HCRTR1 antagonism; O43613; CHO/OX1R cells, Fluo-8 calcium fluorescence, orexin A; inhibition, % at 5 µM; 330,000 tested, 0.43% active; AID 434989;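 active = inhibition above its plate's threshold, mean inhibition of all tested compounds on the plate plus 3 SD, cut at about 37% in these data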;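 note: 0% = orexin A challenge wells and 100% = SB-334867-A antagonist wells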
OX1R Fluo8 conf: OX1R (human) antagonism, confirmed; inhibition, % at 5 µM; 1,100 tested, 38% active; CHO/OX1R cells, orexin A calcium Fluo-8 fluorescence; shares compounds with OX1R antag-2; AID 492963; in the data active = inhibition above about 29%;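 note: 0% = agonist challenge alone and 100% = reference antagonist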
CHO Ca triplic: counter-screen: parental CHO calcium response change, triplicate; parental CHO-K1, ATP-induced calcium, Fluo-8 fluorescence; inhibition, % at 5.6 µM; 1,100 tested, 9.3% active; AID 492965; shares compounds with OX1R antag-2;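 active = inhibition above a per-plate limit, the mean inhibition of that plate's test compounds plus 3 SD, cut at about 25% in these data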;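 note: 0% = ATP challenge with DMSO and 100% = DMSO without ATP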
An asterisk follows results filed as active; · = no result shown. Rows were chosen to be rich in hits. Some 4.6% of all compounds tested hit in one or more screens of this group.

SMILES	TAAR1 agonist	CHO parental Ca	OX1R antag-1	GPR7 antag	TAAR1 antag	OX1R antag-2	OX1R Fluo8 conf	CHO Ca triplic
CC(=O)n1cc([C@@H]2C=C(C(=O)NCc3ccccc3)O[C@H](OCc3ccc(CO)cc3)C2)c2ccccc21	22	7	23	·	62*	41	17	1
CCN(CC)C(=O)C1=C(C)N(CCCN2CCCC2=O)C(=O)C(CC(=O)NCCc2ccccn2)C1 (configuration not stated)	10	·	·	·	-25	·	·	·
C[C@@H]1NS(=O)(=O)c2c(F)cccc2O[C@@H]1c1ccccc1	-1	·	·	·	8	·	·	·
Cc1cc(NS(=O)(=O)c2ccc(NC(=O)CN3C(=O)NC(C)(c4ccccc4)C3=O)cc2)nc(C)n1 (configuration not stated)	2	-4	21	·	-12	26	4	1
Cc1csc2ncnc(N3CCN(C(=S)Nc4ccc(C(F)(F)F)cc4)CC3)c12	1	0	45	-10	-41	49*	22	45*
COc1ccccc1Cc1c(-c2ccc(F)cc2)nc2c3ccccc3ccn12	-1	·	·	·	-2	·	·	·
CCCCNC(=O)C1(C)CCN1C(=O)c1ccc(OC)c(C(F)(F)F)c1 (configuration not stated)	5	·	·	·	-21	·	·	·
Cn1c(SCC(=O)Nc2sccc2C(N)=O)nc2ccccc2c1=O	11	-19	25	·	-8	37	8	4
O=C(Nc1ccc(F)c(Cl)c1)c1cc(C2CCCCN2C(=O)c2ccccc2)on1 (configuration not stated)	-1	·	·	·	11	·	·	·
COc1ccc(-c2cc(NC=O)c3ncc(-c4cccc(C(=O)NCCN(C)C)c4)n3c2)c(OC)c1	2	·	·	·	-10	·	·	·
C=C(C)COc1ccc2c(C)c(CC(=O)OC)c(=O)oc2c1C	·	26	44	9	·	37	-1	18
C[C@@H]1CN([C@H](C)CO)C(=O)c2c(c3ccccc3n2C)-c2ccccc2CO[C@@H]1CN(C)C(=O)CCN(C)C	0	·	·	·	-17	·	·	·
CCOC(=O)[C@]12CCCC=C1N(CCc1ccc(OC)c(OC)c1)C(=O)[C@H](CC(=O)N1CCCCC1)C2	1	·	·	·	-4	·	·	·
O=C(Nc1cccc(C(F)(F)F)c1)C(SCCO)c1ccccc1 (configuration not stated)	6	-9	14	-4	7	-11	·	·
CCOC(=O)C1=CC[C@@H](c2cccc(C)c2)N(S(=O)(=O)c2ccc(C)cc2)[C@H]1C(=O)OCC	10	-6	22	·	-4	36	-10	2
Cc1ccc(S(=O)(=O)N(C)c2ccc(OC(=O)c3cccs3)cc2)cc1	2	9	6	·	11	37	-5	-3
O=C(Cc1cccs1)Nc1cc(S(=O)(=O)N2CCCCC2)ccc1Cl	10	-31	6	·	-5	-19	·	·
CC(C)(C)OC(=O)CNC(=O)c1[nH]cnc1C(=O)NCCCCCN	19	0	11	·	-3	-7	·	·
CC(=O)Nc1ccc(OCC(O)Cn2c3ccccc3c3ccccc32)cc1 (configuration not stated)	22	-4	12	7	-8	5	·	·
CCCCn1c(N)c(N(Cc2ccccc2OC)C(=O)COc2ccc(F)cc2Cl)c(=O)[nH]c1=O	1	-14	12	-5	-12	0	·	·
COc1ccc(CCn2c(=N)c(S(=O)(=O)c3ccccc3)cc3c(=O)n4ccccc4nc32)cc1	2	-6	8	2	-10	-14	·	·
CCCOP(=O)(OCCC)C(Nc1ccc(C(C)C)cc1)c1ccc([N+](=O)[O-])cc1 (configuration not stated)	5	-6	2	13	26	55*	-2	-27
CC(=O)Nc1ccc(S(=O)(=O)N2CCSC2c2ccccc2Cl)cc1 (configuration not stated)	31	22	39	10	26	26	7	5
CC1(C(=O)NS(=O)(=O)c2ccccc2)CCN1C(=O)CC1CCCC1 (configuration not stated)	1	·	·	·	-24	·	·	·
Cc1[nH]c(C)c(S(=O)(=O)N2CCCCC2)c1C(=O)N1CCCCC1	3	-2	2	-17	-18	-4	·	·
SMILES	TAAR1 agonist	CHO parental Ca	OX1R antag-1	GPR7 antag	TAAR1 antag	OX1R antag-2	OX1R Fluo8 conf	CHO Ca triplic
O=C(COC(=O)C12CC3CC(CC(Br)(C3)C1)C2)Nc1cccc(S(=O)(=O)N2CCOCC2)c1	11	10	14	·	32	47*	32*	6
Cc1cc(C(=O)N2CCN(c3ccccc3O)CC2)c(C)o1	10	-20	13	·	22	-21	·	·
O=C(Nc1ccc(Cl)c(Cl)c1)N1CCOCC1	6	·	·	-9	7	·	·	·
CC(C)(C)NC(=O)CN(Cc1cccs1)C(=O)C1COc2ccccc2O1 (configuration not stated)	4	-10	12	-1	12	-35	·	·
N/C(=N/OC(=O)c1ccccc1Cl)c1ncc([N+](=O)[O-])s1	0	-1	47	5	5	-21	·	·
CCNC(=S)NNC(=O)c1ccc(OC)cc1	5	0	7	-4	0	4	·	·
C[C@H]1COc2cccc(N(C)CCO)c2S(=O)(=O)N1	0	·	·	·	-7	·	·	·
O=C(Nc1cccc(Cl)c1)Nc1nc(-c2ccc(Cl)cc2)cs1	17	19	18	5	18	29	2	60*
OCC1(Cc2cccc(Cl)c2)CCCN(Cc2ccc3cc(F)ccc3n2)C1 (configuration not stated)	1	-30	55	3	-11	32	33*	-10
O=C(NN1C(=O)C2C3C=CC(C3)C2C1=O)c1ccncc1 (configuration not stated)	1	-9	4	3	-15	4	·	·
CCOc1cc(S(=O)(=O)Nc2ccccc2CC)ccc1Cl	4	-6	34	-12	23	56*	1	-11
CCc1cccc2cc3c(N)c(C(=O)Nc4ccc(S(=O)(=O)N5CCCC5)cc4)sc3nc12	17	33	13	-1	65*	46	17	20
O=[N+]([O-])c1ccc(Cl)cc1CNc1ccc(F)c(F)c1	-1	-11	21	-13	6	38	1	-4
COC(=O)CNC(=O)C(NC(=O)OCc1ccccc1)C(C)C (configuration not stated)	1	12	9	1	3	25	-44	1
COc1cc(NS(=O)(=O)c2ccc(C)cc2)c2ncccc2c1	5	23	24	-14	0	8	·	·
O=C(CSc1nnc(NCc2ccccc2)s1)c1ccco1	9	-14	54	3	-2	32	7	10
CC[n+]1c(/C=C/c2ccc(OC(C)=O)c(OC)c2)ccc2ccccc21	0	·	·	-15	-2	·	·	·
